In brackets after ≈: the same amount, converted by molar mass. Like-named read-outs stand apart in the source and are kept apart here.
Key:
CRKP, CRE, and CRAB = assay: Acute pneumonia models, blood indicators, histology and inflammation; type: in vivo, BALB/c mice; details: TINA 10 mg/kg or imipenem 8 mg/kg, single dose
CRKP [1] = assay: Lethal CRKP pneumonia model, survival; type: in vivo, BALB/c mice; details: single dose; TINA 10 mg/kg, imipenem 8 mg/kg, or 10 + 8 mg/kg; n = 10
Summary of the method: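 Female BALB/c mice (n = 10 per group) infected with 5 × 10^7 CFU CRKP. Thirty minutes later they were treated with PBS, test compound 10 mg/kg, imipenem 8 mg/kg, or test compound plus imipenem (10 + 8 mg/kg) as a single or double dose. Survival was followed for 7 days postinfection and cumulative survival calculated.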

CRKP [2] = assay: Time-dependent killing assay; type: cell-based, K. pneumoniae; details: TINA 20 μg/ml or imipenem 8 μg/ml alone, 24 hours
CRKP [3] = assay: Resistance development assay, 20 passages; type: cell-based, K. pneumoniae; details: Klebsiella pneumoniae
Summary of the method: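 Log-phase CRKP clinical isolate diluted in LB broth containing imipenem, with or without test compound, and cultured at 37°C for serial passaging.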

C[C@@H](O)[C@H]1C(=O)N2C(C(=O)O)=C(SCCN=CN)C[C@H]12 [Imipenem, imipenem]
effect of monotherapy on live bacteria in the lungs (CRKP, CRE, and CRAB): mere effects on eliminating live bacteria in the lungs | survival rate at dpi 7 (CRKP [1]): 30% | change in bacteria counts, monotherapy (CRKP [2]): increased by two orders of magnitude in bacteria counts | MIC (CRKP [3]; read-out: MIC after 20 passages): 2050 µg/mL (≈ 6.84 mM) | MIC (CRKP [3]; read-out: MIC before passaging): 64 µg/mL (≈ 0.214 mM)

— PMC12542962 (Science Advances, 2025)
